procasp3 activ = activators of human procaspase-3 D3A mutant, primary screen, biochemical, absorbance, PC-3 D3A mutant, single concentration; Caspase-3 (Homo sapiens), P42574; recombinant procaspase-3 D3A, Ac-DEVD-pNA absorbance 405 nm; activation, % at 8.5 µM; hit rate 0.11% among 330,000; AID 463141, 2010;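 active means activation above the mean of all tested compounds plus 3 SD, cut at about 21% in these data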;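 further: 0% = DMSO alone and 100% = DMSO wells spiked with extra 5 µM PC-3 D3A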
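Evaluation: percent activation relative to control range; Material: Procaspase-3 D3A mutant, all three cleavage aspartates alanine; Compound: single dose, 8.5 µM nominal compound, 0.8% DMSO; Replication: one well per compound; Signal: absorbance at 405 nm, 0 and 120 min; Schedule: 1 h preincubation plus 2 h reaction at 25 °C.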
procasp7 counter = procaspase-7 activators, primary screen, counter-screen for procaspase-3 activator project, biochemical, absorbance, HTS, human. activation, % at 8.5 µM. hit rate 0.093% among 330,000. Caspase-7 (Homo sapiens), P55210. recombinant procaspase-7, Ac-DEVD-pNA absorbance 405 nm; D23A/D198A/D206A triple mutant, cannot self-cleave; scale: DMSO 0, 5 µM enzyme 100;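 active means percent activation above the screen-wide mean plus 3 SD, cut at about 25% in these data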
Target sequence (P55210 whole entry D23A/D198A/D206A): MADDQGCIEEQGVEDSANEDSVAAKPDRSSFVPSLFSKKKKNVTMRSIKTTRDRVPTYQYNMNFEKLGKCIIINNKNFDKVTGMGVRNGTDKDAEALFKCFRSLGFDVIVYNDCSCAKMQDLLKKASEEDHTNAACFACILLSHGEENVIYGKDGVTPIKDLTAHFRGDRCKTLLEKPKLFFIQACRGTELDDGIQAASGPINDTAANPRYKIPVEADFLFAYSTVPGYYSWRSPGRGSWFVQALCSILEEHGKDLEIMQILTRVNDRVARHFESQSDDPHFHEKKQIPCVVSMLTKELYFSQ
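Replicates: singlicate. Assay system: Procaspase-7 triple mutant (PC-7 D3A). Signal: 405 nm absorbance of p-nitroaniline. Times: 1 h preincubation, 2 h reaction. Buffer or medium: Zinc-free HEPES pH 7.4 with 300 mM NaCl, 0.01% Triton X-100. Also added: DEVD-pNA substrate. Benchmarks: DMSO wells as 0%, DMSO with 5 µM added PC-7 as 100%.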
PREPL inhibitor = PREPL enzyme inhibitors, primary screen, biochemical, fluorescence polarization; Prolyl endopeptidase-like (Homo sapiens), Q4J6C6; recombinant PREPL, fluorescence polarization activity-based probe; inhibition, % at 5.96 µM; hit rate 0.68% among 320,000; in the data active means inhibition above about 43%;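 further: 0% = enzyme with DMSO and 100% = wells lacking enzyme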
LYPLA1 inh = LYPLA1 inhibitors, primary screen, counter-screen for PME1 inhibitor project, biochemical, fluorescence polarization, FP-Rh probe ABPP. hit rate 0.16% among 320,000. Acyl-protein thioesterase 1 (Homo sapiens), O75608. inhibition, % at 5.9 µM. recombinant LYPLA1;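 active means inhibition above the mean of all tested compounds plus 3 SD, set per campaign, cut at about 14% in these data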;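 further: inhibitors block serine hydrolase probe labeling of LYPLA1 so polarization falls; 0% = enzyme with DMSO and 100% = wells lacking LYPLA1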
LYPLA2 inh = LYPLA2 inhibitors, primary screen, counter-screen for PME1 inhibitor project, biochemical, fluorescence polarization, FP-Rh probe ABPP. Acyl-protein thioesterase 2 (Homo sapiens), O95372. hit rate 0.38% among 320,000. inhibition, % at 5.9 µM. recombinant LYPLA2. AID 2177, 2009;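 active means inhibition above the screen-wide mean plus 3 SD, limit set per campaign, cut at about 26% in these data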;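 further: 0% = LYPLA2 with DMSO and 100% = wells lacking LYPLA2 enzyme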
Target sequence (O95372 whole entry, looked up): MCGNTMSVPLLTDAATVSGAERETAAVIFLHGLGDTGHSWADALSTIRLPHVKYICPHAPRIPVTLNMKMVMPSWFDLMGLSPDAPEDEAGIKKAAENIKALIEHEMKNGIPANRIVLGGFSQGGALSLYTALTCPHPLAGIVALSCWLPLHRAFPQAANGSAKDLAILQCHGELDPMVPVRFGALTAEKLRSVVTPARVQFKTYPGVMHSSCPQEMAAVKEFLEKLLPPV
LYPLA2 confirm = LYPLA2 inhibitors, retest, confirmation, counter-screen for PME1 inhibitor project, biochemical, fluorescence polarization, FP-Rh probe ABPP. shares compounds with LYPLA2 inh. recombinant LYPLA2. inhibition, % at 5.9 µM. hit rate 72% among 1,100. AID 2232, 2010;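 active means mean inhibition across replicates above the hit cutoff set in the primary screen, cut at about 26% in these data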;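 further: blocked labeling of the enzyme by serine hydrolase FP-Rh probe lowers polarization; 0% = enzyme with DMSO and 100% = wells lacking LYPLA2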
LYPLA2 ABPP = LYPLA2 inhibitors in proteome, late-stage follow-up, gel-based competitive ABPP, fluorescence, assay provider | rhLYPLA2 in mouse brain proteome, gel ABPP FP-Rh | hit rate 30% among 150 | AID 652029, 2013 | shares compounds with LYPLA2 inh | inhibition, % at 20 µM;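 active means inhibition of LYPLA2 enzyme probe labeling above about 50%, limit read from the data; inactive means inhibition below that limit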;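 further: loss of FP-Rh probe labeling of the LYPLA2 gel band measured as band density; 0% = DMSO only control band and 100% = blank gel background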
Starred values were filed as active, the others as inactive; . = no result shown. An excerpt weighted towards active compounds, which were near 1.1% of everything screened.

SMILES | procasp3 activ | procasp7 counter | PREPL inhibitor | LYPLA1 inh | LYPLA2 inh | LYPLA2 confirm | others
Cc1cc(C)cc(OCC(O)CN2CCC(CN3C(=O)c4cccc5cccc(c45)C3=O)CC2)c1 (stereo not drawn) | 1 | 2 | 17 | 9 | 46* | 49*
COc1ccc(S(=O)(=O)N2CCCCCC2)cc1C(=O)N(C)Cc1ccccc1F | 4 | 4 | -2 | 3 | 2 | .
COc1ccc(N2CCN(C(=O)c3ccc4c(c3)CCN4S(=O)(=O)c3ccccc3)CC2)cc1 | -2 | 14 | 11 | -1 | 35* | 41*
CC(=O)c1ccc(N2CCN(C(=O)CCCn3c(=O)[nH]c4ccccc4c3=O)CC2)cc1 | -10 | 7 | -19 | 6 | 53* | 49*
O=C1c2cccc3cccc(c23)C(=O)N1CC1CCN(CC(O)COc2ccc3ccccc3c2)CC1 (stereo not drawn) | 4 | -1 | -22 | 3 | 47* | 38*
Cc1cc(C)n2nc(C(=O)OCC(=O)NC3CCCCC3)nc2n1 | 4 | 1 | 1 | -1 | -2 | .
CCN1C(=O)[C@H]2[C@@H](c3ccc(-c4ccc(Cl)c(Cl)c4)c(OC)c3)N[C@@](C)(C(=O)OC)[C@H]2C1=O | -6 | -9 | 18 | 5 | 6 | .
O=C(c1ccc2c(c1)OCO2)C1CCCN(Cc2c(F)ccc(F)c2F)C1 (stereo not drawn) | 4 | 3 | -24 | 4 | 2 | .
CC(C)CC(=O)Nc1ccc(C(=O)Cn2nc(C(=O)O)c3ccccc3c2=O)cc1 | 4 | 9 | 1 | 0 | 44* | 39*
COc1ccc(-n2c(N)c(C(=O)NCc3ccco3)sc2=S)cc1 | -4 | -11 | 8 | -2 | 4 | .
Cc1ccc(SCC(=O)N2CCN(S(=O)(=O)c3cccs3)CC2)cc1 | -7 | 15 | -2 | . | . | .
O=C(c1ccc(OC2CCN(CCc3ccccc3)CC2)cc1)N1CCCC(CCCO)C1 (stereo not drawn) | -1 | -1 | 26 | 7 | 65* | 51* | LYPLA2 ABPP=12
CCOC(=O)C1CCN(C(=O)c2cc(COc3ccc(OC)c4ccccc34)on2)CC1 | -2 | -2 | 15 | 5 | 7 | .
COc1ccccc1-c1nnc(C2CCN(S(=O)(=O)c3ccc([N+](=O)[O-])cc3)CC2)o1 | 0 | 5 | 18 | 2 | 75* | 72* | LYPLA2 ABPP=58*
COc1cc(C(=O)NCC(=O)NNC(=O)C2COc3ccccc3O2)cc(OC)c1OC (stereo not drawn) | -4 | -15 | 13 | -2 | -3 | .
Cc1ccc([N+](=O)[O-])c(OCc2ncc(Cl)n2C)c1 | -1 | 13 | 9 | 2 | 8 | .
O=C1N=C(c2ccccc2)S/C1=C\c1cccs1 | -14 | -28 | 11 | -2 | -1 | .
N#Cc1c(NC(=S)NC(=O)c2ccccc2)sc2c1CCCC2 | -11 | -27 | 7 | -3 | -8 | .
CCC(C)NC(=O)Cc1c(C)c2cc3c(cc2oc1=O)OC(C)(C)CC3 (stereo not drawn) | 5 | 3 | 22 | 0 | 4 | .
COc1ccc(OC)c(CCNC(=O)c2ccc3c(=O)[nH]c4c(C(=O)NC(C)C)sc(=S)n4c3c2)c1 | -3 | 8 | 27 | -1 | 9 | .
CC(C)CCN1C(=O)c2ccc(C(=O)NCc3ccco3)cc2C1=O | -2 | -5 | -7 | 7 | 28* | 21
COc1cc(/C=C2\C(=N)N3N=C(S(C)(=O)=O)SC3=NC2=O)ccc1OCCOc1ccccc1C | 2 | -5 | 21 | -10 | -3 | .
COc1cc(O)c(C(CC(=O)N2CCCC(C)C2)c2ccc(N(C)C)cc2)c(OC)c1 (stereo not drawn) | -7 | -2 | 20 | -3 | 5 | .
Cc1ccc2nc(NCc3ccco3)c(C=NCc3ccco3)c(=O)n2c1 | 1 | -9 | 10 | 0 | 32* | -3
CC(C)C[C@H]1COCCS(=O)(=O)N1Cc1ccc(Cl)c(Cl)c1 | 4 | 7 | 0 | -3 | -6 | .
SMILES | procasp3 activ | procasp7 counter | PREPL inhibitor | LYPLA1 inh | LYPLA2 inh | LYPLA2 confirm | others
O=S(=O)(Nc1ccncc1Cl)c1cccc(Cl)c1Cl | 8 | 0 | 0 | -1 | 1 | .
COc1ccc(C(=O)ON=C2CCCc3nonc32)cc1 | . | . | . | . | . | . | LYPLA2 ABPP=6
COC(=O)c1ccc(NC(=O)C(=O)N2CCN(C(=S)Nc3cccc(C)c3C)CC2)cc1 | 4 | 10 | 17 | 0 | 50* | 42*
CC(=O)Nc1ccc(NC(=O)CSc2ncnc3sc(C)c(C)c23)cc1 | 3 | 1 | -2 | -5 | -2 | .
O=C(COc1ccc([N+](=O)[O-])cc1)N/N=C/c1cc([N+](=O)[O-])ccc1N1CCOCC1 | -8 | 16 | 20 | 2 | 35* | 30*
Clc1ncccc1-c1nc2ccccc2s1 | 3 | 5 | -32 | 1 | 0 | .
CC(C)(C)c1ccc(C(=O)N2CCC(C(=O)NC3CCCCCC3)CC2)cc1 | -5 | -9 | -2 | 0 | 48* | 54* | LYPLA2 ABPP=20
CC(=O)c1ccc(N2CCN(C(=O)CCCc3nc4ccccc4s3)CC2)cc1 | 1 | -4 | 19 | 6 | 42* | 44*
Cn1c(=O)c2c(ncn2CC(=O)Nc2cc(S(=O)(=O)N3CCCCC3)ccc2O)n(C)c1=O | -3 | 13 | 2 | . | . | .
O=C(NCC1CCN(c2ccc(S(=O)(=O)N3CCOCC3)cc2)CC1)c1cccc(Cl)c1 | 2 | -7 | 31 | 1 | 32* | 31*
CCC(=O)c1ccc(N2CCN(C(=O)c3ccc(Br)cc3)CC2)c(F)c1 | -1 | -3 | 4 | 3 | 30* | 48*
CC(C)(C)c1ccc(S(=O)(=O)N2CCN(C(=O)C3=COCCO3)CC2)cc1 | -6 | -1 | -25 | 1 | 4 | .
CCCCCn1c(SCC(=O)OCC)nc2cc(C(=O)NCc3ccco3)ccc2c1=O | -2 | 0 | 0 | -8 | 34* | -4
COc1ccc(S(=O)(=O)N2CCCCCC2)cc1C(=O)N(C)CC(=O)Nc1ccccc1Br | 7 | 3 | -3 | 2 | 38* | 1
O=C1c2ccc(Oc3ccc4c(c3)C(=O)N(CCCO)C4=O)cc2C(=O)N1CCCO | -1 | -5 | 4 | 4 | 29* | 15

Assay outcomes (PubChem BioAssay)
